We go through one molecule from paper PMC6387599 (Drug Design, Development and Therapy, 2019).

The subject of data set [1] is xylene-induced ear edema. The data set can be described thus: Xylene-induced ear edema test. In kind it is in vivo. Particulars: mice, intraperitoneal, equivalent to 200 μg/kg Bud, 1 hour before xylene. The procedure, abridged: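 Male Kunming mice (20–25 g), n=10 per group, dosed intraperitoneally (0.1 mL/10 g body weight) with test compound at a dose equivalent to 200 µg/kg budesonide; vehicle 2% DMSO. After 1 h, 20 µL xylene applied to right ear, left ear untreated. Killed 1 h later; 6-mm ear discs weighed. Edema = right minus left ear weight. Analysed by one-way ANOVA with Fisher's LSD; mean ± SD.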

For data set [2], the system named is IL-6 production in LPS-induced A549 cells. The data set can be described thus: Inhibition of IL-6 production. The note with it: Homo sapiens, A549, 24 h, read-out: inhibitory rate on IL-6. Type of data set: cell-based. The procedure, abridged: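 A549 cells preincubated 1 h with test compound (10^-11–10^-6 M), then stimulated with LPS-EB (5 µL of 10 µg/mL solution) for 24 h. IL-6 in supernatants measured by ELISA, read at 450 nm. Inhibitory rate of IL-6 production calculated; IC50 from dose–response curves; n=3, mean ± SD.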

Data set [3] in a line: Equilibrium solubility in distilled water. In kind it is physicochemical. Particulars: 25°C, 72 hours. Put shortly: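 Supernatant sampled at 0, 12, 24, 36, 48, 60 and 72 h and passed through a 0.45-µm filter. Concentration measured by HPLC at 242 nm, 30°C, 1.0 mL/min. Mobile phase was methanol or acetonitrile with phosphate buffer (pH 8.0 or 7.4; 70:30 or 80:20 v/v), depending on compound.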

Each structure is given as a SMILES string.

For the molecule `CCCC1O[C@@H]2C[C@H]3[C@@H]4CCC5=CC(=O)C=C[C@]5(C)[C@H]4[C@@H](O)C[C@]3(C)[C@]2(C(=O)CO)O1` (stereo partly drawn) [Bud, budesonide], in data set [1], the “inhibition of ear edema” value turned out to be 17.19%. Further, the inhibition at 0.001 µM in data set [2] is more than 50%. The same molecule returned an equilibrium solubility in data set [3] of 0.0022 g/100 g water.
